COUP-TFII inh = NR2F2 (human) inhibition, primary screen; AID 686940; HEK293T NGFI-A luciferase reporter, luminescence; P24468; 0.7% of 370,000 active; inhibition, % at 8.6 µM;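 active means inhibition above a per-plate cutoff, mean inhibition of test wells between control levels plus 3 SD, cut at about 38% in these data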;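 further: cells cotransfected with COUP-TFII expression vector driving the NGFI-A reporter; 0% = median of COUP-TF2 test wells and 100% = reporter-only cells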
GalR3 antagonist = blocks the human galanin receptor 3; HEK293 GalR3-CNG cAMP membrane potential fluorescence; galR3 body fused to GalR1 C-terminus; 0.44% of 360,000 active; inhibition, % at 3 µM;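 active means inhibition above the screen-wide average plus 3 SD, cut at about 13% in these data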;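 further: forskolin and galanin both at EC90 stimulate the cells; cAMP rise reported by CNG channel membrane potential dye signal; 0% = forskolin plus galanin with DMSO and 100% = forskolin alone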
Target sequence (O60755 1-299 limits assumed): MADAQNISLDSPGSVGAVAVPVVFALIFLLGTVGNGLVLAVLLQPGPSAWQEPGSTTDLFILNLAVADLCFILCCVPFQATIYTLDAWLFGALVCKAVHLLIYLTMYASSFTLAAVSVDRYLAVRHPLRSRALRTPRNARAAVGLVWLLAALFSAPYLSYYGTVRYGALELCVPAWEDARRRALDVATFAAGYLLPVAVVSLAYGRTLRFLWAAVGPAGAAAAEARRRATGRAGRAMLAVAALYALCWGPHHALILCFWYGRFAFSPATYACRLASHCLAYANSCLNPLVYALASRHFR
CHT allo act = human CHT allosteric activation; Q9GZV3; CHT-expressing cells, membrane potential dye, choline EC20; hits give high values; LV-AA mutant CHT in HEK293 cells; AID 488977; 0.49% of 310,000 active; B-score at 10 µM;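 active means initial fluorescence not abnormally high and integrated response B-score, plate-corrected, over 3 SD above library mean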
CHT block = human CHT choline transport inhibition | CHT-expressing cells, membrane potential dye, choline response; hits give low values | B-score at 10 µM | 0.86% of 310,000 active;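 active means B-score over 3 SD under the library average, and starting fluorescence ratio not unusually high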;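 further: choline stimulus applied at its EC90 after an EC20 pre-addition; B-score computed on integrated fluorescence ratio after choline addition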
NR2E3 ag-1 = activates human NR2E3 receptor. inhibition of corepressor binding, % at 3.98 µM. 0.35% of 360,000 active. CHO-S Gal4-NCOR/VP16-NR2E3 two-hybrid, luciferase. Q9Y5X4;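 active means inhibition above the mean of all tested compounds plus 3 SD, cut at about 70% in these data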;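 further: 0% = DMSO with NR2E3 transfected cells and 100% = cells lacking NR2E3 construct; higher means lower luciferase signal from less NR2E3 corepressor binding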
NR2E3 ag-2 = activates human photoreceptor nuclear receptor NR2E3. Q9Y5X4. GST-NR2E3/biotin-RetCOR TR-FRET, 1536-well. inhibition of corepressor binding, % at 4.78 µM. 0.12% of 320,000 active;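 active means percent inhibition above the cutoff of mean plus 3 SD of all tested compounds, set per screening campaign, cut at about 20% in these data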;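 further: 0% = DMSO wells and 100% = biotin wells as full block of FRET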
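Test system – NR2E3–RetCOR corepressor complex · Quantity – NR2E3 fusion 1.35 nM · Buffer or medium – Tris pH 7.5 · Incubation – Compound–protein incubation for 5 h at 4 °C · Technique – TR-FRET, Eu(K)-anti-GST donor, streptavidin-D2 acceptor, ex 340, em 617/671 nm · Evaluation – percent inhibition of 671/617 nm emission ratio versus biotin and DMSO controls · Plate – 1536-well format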
Gal4-VP16 ctr = counter-screen for COUP-TFII antagonists: inhibitors of VP16. inhibition, % at 8.5 µM. 25% of 2,500 active. HEK293 Gal4-VP16 luciferase reporter, luminescence. AID 687007. shares compounds with COUP-TFII inh; in the data active means inhibition above about 13%
NR2F2 inh conf = COUP-TFII (NR2F2) inhibition, confirmation assay | HEK293 NGFI-A luciferase reporter, luminescence | inhibition, % at 8.5 µM | shares compounds with COUP-TFII inh | 45% of 2,500 active;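 active means mean inhibition over three repeats above a set limit taken from the earlier primary screen, cut at about 38% in these data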;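 further: 100% = cells given the luciferase reporter alone without the COUP-TF2 vector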
An asterisk follows results filed as active; i = inactive; x = no result given. Most compounds without a hit are left out; they make up all but 2.3% or so of the library.

SMILES	COUP-TFII inh	GalR3 antagonist	CHT allo act	CHT block	NR2E3 ag-1	NR2E3 ag-2	Gal4-VP16 ctr	NR2F2 inh conf
CCOC(=O)c1ccc(NC(=O)c2cccc(S(=O)(=O)N3CCOCC3)c2)cc1	38*	-3	i	i	18	3	-2	23
CC(=O)N1c2ccc(S(=O)(=O)N3CCCC(C(=O)Nc4ccc(F)cc4)C3)cc2CC1C (stereo not given)	46*	2	i	i	13	6	3	22
CCOc1ccc2[nH]c3c(NCCCOC)ncnc3c2c1	-4	2	i	i	-48	x	x	x
O=C(CSc1ncnc2sc3c(c12)CCCC3)Nc1ccc(Oc2ccccc2)cc1	-7	x	x	x	x	x	x	x
CCn1c(SCC(=O)c2[nH]c(C)c(C(C)=O)c2C)nnc1-c1cccs1	52*	-8	i	i	38	-2	3	13
Cc1ccccc1C(=O)N1CCC(C(=O)Nc2ccc(C)c(S(=O)(=O)N3CCCCC3)c2)CC1	42*	-7	x	x	-6	4	-6	13
COc1ccc(CNC(=O)c2sc3nc(C)c(Cl)c(C)c3c2N)cc1	-13	x	x	x	x	x	x	x
Cc1ccc(S(=O)(=O)N2O[C@@H](c3ccccc3)C[C@H]2CON2C(C)(C)CCCC2(C)C)cc1	15	x	x	x	x	x	x	x
COc1cccc(C(C)(O)c2nc(-c3ccc(S(C)(=O)=O)cc3)cs2)c1 (stereo not given)	40*	-6	x	x	20	x	3	5
O=C(Nc1cccc(S(=O)(=O)N2CCCCC2)c1)c1ccc2c(=O)n3c(nc2c1)CCCCC3	45*	-3	i	i	-3	2	0	49*
CC(C)COc1ccc(C/C(N)=N/n2cnnc2)cc1	39*	1	i	i	3	0	3	18
Cc1nnc(SCC(=O)N2CCC(c3noc4ccc(F)cc34)CC2)s1	49*	-2	i	i	-71	6	5	19
COc1ccc(C(=O)c2ccccc2)c2c(O)ccc(C(=O)c3ccccc3)c12	43*	-3	i	i	10	1	5	63*
CC(=O)c1ccc(N2CCN(C(=O)C3CCN(S(=O)(=O)c4ccc5c(c4)CC(C)N5C(C)=O)CC3)CC2)cc1 (stereo not given)	-9	-7	i	i	3	1	x	x
CC(C)CSc1ncccc1-c1nc2ccccc2[nH]1	-9	x	x	x	x	x	x	x
CCOC(=O)[C@@]12CCCC3=C1N(CCC3)C(=O)[C@H]2CC(=O)N1CCSCC1	0	x	x	x	x	x	x	x
O=C(Nc1ccc(F)cc1)OCc1cn(Cc2cccc(Cl)c2)nn1	-1	x	x	x	x	x	x	x
c1cncc(CNc2ncnc3ccc(-c4ccoc4)cc23)c1	38*	-3	x	x	-64	1	7	17
O=C(N/N=C/c1sc(N2CCOCC2)nc1-c1ccccc1)c1cccc(S(=O)(=O)N2CCCC2)c1	38*	-4	i	i	17	2	3	67*
CCOC(=O)CC[C@@]1(C(=O)OCC)C[C@@H](CC(=O)N2CCOCC2)C(=O)N2CCCC=C21	8	x	x	x	x	x	x	x
CC(C)N(Cc1nccn1C)C(=O)c1cc(COc2ccc3ncccc3c2)on1	40*	-10	i	i	15	0	-3	6
CCC(C)N(C(=O)CN1C(=O)C2CCCCN2C(=O)c2ccccc21)C(C)CC (stereo not given)	-3	x	x	x	x	x	x	x
C=CCNC(=S)N/N=C/c1ccc(C(F)(F)F)cc1	43*	-4	i	i	7	-2	-3	28
CCCCCCCCN1C(=O)N2Cc3cc(OC)ccc3C2CS1(=O)=O (stereo not given)	-2	x	x	x	x	x	x	x
COc1ccc(OCCN2CCN(S(=O)(=O)c3ccccc3C(F)(F)F)CC2)cc1	41*	-5	x	x	4	1	0	9
SMILES	COUP-TFII inh	GalR3 antagonist	CHT allo act	CHT block	NR2E3 ag-1	NR2E3 ag-2	Gal4-VP16 ctr	NR2F2 inh conf
FC(F)(F)c1cccc(NC(=S)N(CCCN2CCCC2)Cc2cccn2Cc2ccc(Cl)cc2)c1	38*	-4	i	i	45	-4	-2	1
CCOc1ccc(-c2csc(Cn3c(CN4CCN(C)CC4)nc4ccccc4c3=O)n2)cc1	39*	-6	i	i	-23	2	-11	7
CCCCNC(=O)C[C@@H]1C(=O)N(Cc2ccc(OC)cc2)/C2=C/CCCCC[C@@]21C(=O)OCC	-7	x	x	x	x	x	x	x
COc1cc(C=Nc2c(C)cc(C)cc2C)ccc1OC(C)=O	50*	-7	i	i	-10	-1	7	6
CCOC(=O)[C@]12CCCCC/C=C\1N(CCc1ccc(Cl)cc1)C(=O)[C@H]2CC(=O)N1CCN(C(=O)c2ccco2)CC1	-1	x	x	x	x	x	x	x
COc1cc(CNc2ccc(CNc3ncn[nH]3)cc2)ccc1OCC(=O)NC(C)(C)C	42*	-2	i	i	-4	1	2	17
Brc1ccc(CSc2nnc(SCc3ccccc3)s2)cc1	-14	x	x	x	x	x	x	x
Cc1cc(N2CCN(c3ccccc3)CC2)nc(-c2ccccc2O)n1	-1	-4	i	i	-24	2	x	x
Cc1cc(NC(=O)c2ccc3c(c2)C(=O)N(CCC(C)C)C3=O)no1	11	-5	i	i	-22	-1	x	x
Cc1ccc[n+](CC(=O)Nc2cc(C(F)(F)F)ccc2Cl)c1	7	-4	i	i	0	7	x	x
CC(C)(C)C(=O)O[C@@H]1CCC[C@@]2(C(=O)N(Cc3ccccc3)c3ccccc32)[C@H]1NC(=O)CCc1ccccc1	12	x	x	x	x	x	x	x
COc1cccc(C(=O)NCC2(c3ccccc3)CCCC2)c1OC	45*	0	i	i	4	-1	-8	17
CCN1C(=O)CC(c2ccccc2)CC1=O	-4	-4	i	i	-6	-2	x	x
CCOC(=O)c1cnc2c(OC)cccc2c1N1CC(C)CC(C)C1 (stereo not given)	40*	-6	i	i	-7	3	-7	7
CCN(CC)CCCNC(=O)c1cn(C(C)c2ccccc2)nn1 (stereo not given)	-5	x	x	x	x	x	x	x
Cc1cccc(Cn2c(NCCO)nc3c2c(=O)n(C)c(=O)n3C)c1	52*	-5	i	i	-4	-4	-7	25
Cc1[nH]nc(C(F)(F)F)c1N=NN1CCOCC1	49*	-4	x	x	23	x	13	46*
COc1ccccc1CC(=O)Nc1cccc(S(=O)(=O)N2CCOCC2)c1	3	-3	i	i	5	1	x	x

Screens (PubChem)
